# Test results reported in ChEMBL document CHEMBL4689842, “EUbOPEN Chemogenomics Library wave 1” (2021).
# Where “and” joins values, the source holds several entries; their conditions need not be identical. Equal entries are not always repeated.
# Test system: U2OS
# Experiment: Multiplex assay against U2OS
# Assay type: toxicity, cell-based
# Details: human
# Procedure, shortened: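 Cells were classed with CellPathfinder machine-learning gating, first as Hoechst high-intensity objects or normal cells, then (normal cells) as healthy, pyknosed or fragmented nuclei, and finally (pyknosed cells) as mitotic or apoptotic. Staining of live cells at seeding used Hoechst33342, BioTracker Green Microtubule Cytoskeleton Dye, MitoTracker Red and Annexin V Alexa Fluor 680, with imaging on a CQ1 microscope at 37°C and 5% CO2 after compound addition. Tubulin, mitochondrial-mass and membrane-permeability phenotypes are per cents of healthy-nucleus cells.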
# [1] = 12 h, 1 µM, compound concentration 1 uM, replicate 1
# [2] = 12 h, 1 µM, compound concentration 1 uM, replicate 2
# [3] = 12 h, 10 µM, compound concentration 10 uM, replicate 1
# [4] = 12 h, 10 µM, compound concentration 10 uM, replicate 2
# [5] = 24 h, 1 µM, compound concentration 1 uM, replicate 1
# [6] = 24 h, 1 µM, compound concentration 1 uM, replicate 2
# [7] = 24 h, 10 µM, compound concentration 10 uM, replicate 1
# [8] = 24 h, 10 µM, compound concentration 10 uM, replicate 2
# [9] = 48 h, 1 µM, compound concentration 1 uM, replicate 1
# [10] = 48 h, 1 µM, compound concentration 1 uM, replicate 2
# [11] = 48 h, 10 µM, compound concentration 10 uM, replicate 1
# [12] = 48 h, 10 µM, compound concentration 10 uM, replicate 2
structure (smiles),measurement,setting,value
Cc1ccccc1C(c1ccccc1C)N1C2CCC1CC(O)(c1ccccc1)C2 (stereo not drawn),Population Healthy Nuclei (%),[1],82%
same,Population Mitotic Cells (%),[1],66%
same,Population Normal (%),[1],89%
same,Total Cell Count,[1],131
same,Population Healthy Nuclei (%),[2],81%
same,Population Mitotic Cells (%),[2],50%
same,Population Normal (%),[2],90%
same,Total Cell Count,[2],80
same,Population Healthy Nuclei (%),[3],73%
same,Population Mitotic Cells (%),[3],64%
same,Population Normal (%),[3],96%
same,Total Cell Count,[3],158
same,Population Healthy Nuclei (%),[4],81%
same,Population Mitotic Cells (%),[4],60%
same,Population Normal (%),[4],86%
same,Total Cell Count,[4],71
same,Population Healthy Nuclei (%),[5],82%
same,Population Mitotic Cells (%),[5],88%
same,Population Normal (%),[5],97%
same,Total Cell Count,[5],149
same,Population Healthy Nuclei (%),[6],77%
same,Population Mitotic Cells (%),[6],80%
same,Population Normal (%),[6],95%
same,Total Cell Count,[6],89
same,Population Healthy Nuclei (%),[7],74%
same,Population Mitotic Cells (%),[7],65%
same,Total Cell Count,[7],201
same,Population Healthy Nuclei (%),[8],65%
same,Population Mitotic Cells (%),[8],50%
same,Population Normal (%),[8],93%
same,Total Cell Count,[8],85
same,Population Healthy Nuclei (%),[9],89%
same,Population Mitotic Cells (%),[9],68%
same,Total Cell Count,[9],157
same,Population Healthy Nuclei (%),[10],88%
same,Population Mitotic Cells (%),[10],87%
same,Population Normal (%),[10],97%
same,Total Cell Count,[10],98
same,Population Healthy Nuclei (%),[11],71%
same,Population Mitotic Cells (%),[11],43%
same,Population Normal (%),[11],95%
same,Total Cell Count,[11],289
same,Population Healthy Nuclei (%),[12],68%
same,Population Mitotic Cells (%),[12],40%
same,Population Normal (%),[12],85%
same,Total Cell Count,[12],141
CN(c1ccccc1CNc1nc(Nc2ccc3c(c2)CC(=O)N3)ncc1C(F)(F)F)S(C)(=O)=O,Population Apoptotic (%),[3],40% and 75%
same,Population Healthy Nuclei (%),[3],44% and 89%
same,Population Hoechst High Intensity Objects (%),[3],7% and 4%
same,Population Mitochondria Different-Phenotype (%),[3],30% and 26%
same,Population Mitotic Cells (%),[3],59% and 25%
same,Population Normal (%),[3],92% and 95%
same,Population Tubulin-Different-Phenotype (%),[3],72% and 24%
same,Total Cell Count,[3],122 and 100
same,Population Apoptotic (%),[4],91% and 33%
same,Population Fragmented Nuclei (%),[4],23% and 11%
same,Population Healthy Nuclei (%),[4],59% and 85%
same,Population Hoechst High Intensity Objects (%),[4],17% and 6%
same,Population Membrane Permeable-Phenotype (%),[4],27% and 12%
same,Population Mitochondria Different-Phenotype (%),[4],37% and 32%
same,Population Normal (%),[4],82% and 93%
same,Population Tubulin-Different-Phenotype (%),[4],55% and 32%
same,Total Cell Count,[4],116 and 91
same,Population Fragmented Nuclei (%),[7],16%
same,Population Healthy Nuclei (%),[7],56% and 83%
same,Population Mitochondria Different-Phenotype (%),[7],57% and 45%
same,Population Normal (%),[7],81% and 96%
same,Population Tubulin-Different-Phenotype (%),[7],72% and 37%
same,Total Cell Count,[7],125 and 100
same,Population Apoptotic (%),[8],59% and 30%
same,Population Fragmented Nuclei (%),[8],13% and 10%
same,Population Healthy Nuclei (%),[8],53% and 78%
same,Population Hoechst High Intensity Objects (%),[8],19% and 8%
same,Population Mitochondria Different-Phenotype (%),[8],51% and 52%
same,Population Mitotic Cells (%),[8],40% and 69%
same,Population Normal (%),[8],80% and 91%
same,Population Tubulin-Different-Phenotype (%),[8],48% and 38%
same,Total Cell Count,[8],130 and 91
